Experimental data published in ChEMBL document CHEMBL4765360, “Design, synthesis and biological evaluation of novel potent STAT3 inhibitors based on BBI608 for cancer therapy” (Eur J Med Chem, 2020).
Calls of active or inactive are those of the source. The calls are words filed in the database; no cut-off is given here.

Tests used:
HepG2 = assay: Antiproliferative activity against human HepG2 cells overexpressed STAT3 assessed as reduction in cell growth incubated for 48 hrs by CCK-8 assay; assay type: functional, cell-based; details: HepG2, 48 h
Procedure, shortened: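 Cells seeded at 5000-7000/well and allowed to settle for 8 h at 37 °C, 5% CO2. Graded compound concentrations were then added in triplicate (DMSO <0.1%) for 48 h. Medium was replaced with 10% CCK-8 for 4 h (MDA-MB-231, MDA-MB-468) or 1 h (HepG2), and A450 was read. IC50 is mean ± SD of at least three independent experiments. HepG2 was grown in high-glucose DMEM with 10% FBS.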

[1] = target: T1, Signal transducer and activator of transcription 3 (Homo sapiens, UniProt P40763); assay: Displacement of 5-FAM-GpYLPQTV-NH2 from His-tagged STAT3 (unknown origin) (127 to 722 residues) incubated for 30 mins followed by fluorescent peptide probe addition and measured after 1 hr by fluorescence polarization based competition binding assay
T1 sequence (P40763 whole entry, the tested form may be a part): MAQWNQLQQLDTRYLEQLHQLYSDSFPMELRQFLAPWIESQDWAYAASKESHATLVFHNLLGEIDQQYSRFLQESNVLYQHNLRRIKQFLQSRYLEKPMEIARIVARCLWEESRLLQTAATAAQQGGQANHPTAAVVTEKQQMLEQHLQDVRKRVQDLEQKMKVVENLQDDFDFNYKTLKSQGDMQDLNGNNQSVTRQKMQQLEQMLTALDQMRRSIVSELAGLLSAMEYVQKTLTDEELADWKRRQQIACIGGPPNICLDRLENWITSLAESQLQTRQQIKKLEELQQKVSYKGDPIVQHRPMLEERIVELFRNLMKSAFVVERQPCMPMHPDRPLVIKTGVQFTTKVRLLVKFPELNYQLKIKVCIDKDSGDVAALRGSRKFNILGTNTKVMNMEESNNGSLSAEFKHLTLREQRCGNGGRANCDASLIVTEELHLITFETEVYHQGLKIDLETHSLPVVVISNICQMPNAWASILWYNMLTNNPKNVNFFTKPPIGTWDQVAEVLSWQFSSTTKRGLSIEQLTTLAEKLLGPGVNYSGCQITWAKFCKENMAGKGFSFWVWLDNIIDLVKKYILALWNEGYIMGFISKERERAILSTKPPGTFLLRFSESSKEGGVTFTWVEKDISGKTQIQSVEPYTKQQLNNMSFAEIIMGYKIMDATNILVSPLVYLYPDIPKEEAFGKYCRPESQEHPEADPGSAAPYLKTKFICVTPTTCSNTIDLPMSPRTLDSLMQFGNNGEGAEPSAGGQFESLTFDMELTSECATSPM

[2] = target: T1, Signal transducer and activator of transcription 3; assay: Inhibition of STAT3 in human MDA-MB-231 cells assessed as reduction in STAT3 Y705 phosphorylation incubated for 24 hrs by Western blot analysis; assay type: cell-based; details: dose 0.75-3 µM
Procedure, shortened: (§1)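 MDA-MB-231 cells treated with a range of concentrations for 24 h. RIPA lysates with PMSF, 40 µg protein/lane, on 10% SDS-PAGE, then PVDF. Blocked in 5% milk/TBST for 2 h. Primary antibodies to STAT3, p-STAT3(Y705), STAT1, p-STAT1(Y701), c-Myc and Cyclin D1 overnight at 4 °C; GAPDH as loading control. HRP secondary for 1 h; ECL detection.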

[3] = target: T2, Signal transducer and activator of transcription 1-alpha/beta (Homo sapiens) (UniProt P42224); assay: Inhibition of STAT1 in human MDA-MB-231 cells assessed as reduction in STAT1 Y701 phosphorylation at 0.75 to 3 uM incubated for 24 hrs by Western blot analysis; assay type: cell-based; details: dose 0.75-3 µM; procedure, shortened: as §1
T2 sequence (whole entry): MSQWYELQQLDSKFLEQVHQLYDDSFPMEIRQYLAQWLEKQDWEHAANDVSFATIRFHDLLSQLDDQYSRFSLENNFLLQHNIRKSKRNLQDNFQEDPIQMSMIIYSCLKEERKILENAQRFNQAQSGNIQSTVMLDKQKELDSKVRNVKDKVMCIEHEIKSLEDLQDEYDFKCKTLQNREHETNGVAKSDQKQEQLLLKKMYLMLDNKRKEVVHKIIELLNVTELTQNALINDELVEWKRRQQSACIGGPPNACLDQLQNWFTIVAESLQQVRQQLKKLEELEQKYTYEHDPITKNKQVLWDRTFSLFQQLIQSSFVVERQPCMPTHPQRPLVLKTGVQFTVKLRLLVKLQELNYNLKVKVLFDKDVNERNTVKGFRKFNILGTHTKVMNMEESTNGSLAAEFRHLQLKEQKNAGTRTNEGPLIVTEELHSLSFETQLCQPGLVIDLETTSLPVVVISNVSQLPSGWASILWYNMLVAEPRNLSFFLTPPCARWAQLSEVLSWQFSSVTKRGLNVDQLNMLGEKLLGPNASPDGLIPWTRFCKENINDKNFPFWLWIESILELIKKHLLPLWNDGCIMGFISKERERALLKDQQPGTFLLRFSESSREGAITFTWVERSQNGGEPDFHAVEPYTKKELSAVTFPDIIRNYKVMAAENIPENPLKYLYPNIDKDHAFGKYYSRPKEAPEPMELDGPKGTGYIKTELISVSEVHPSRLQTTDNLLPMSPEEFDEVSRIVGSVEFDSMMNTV

[4] = target: T1, Signal transducer and activator of transcription 3; assay: Inhibition of STAT3 in human MDA-MB-231 cells assessed as reduction in STAT3 Y705 phosphorylation in nucleus at 3 uM incubated for 24 hrs by immunofluorescence staining based fluorescence microscopy; assay type: subcellular
Procedure, shortened: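 MDA-MB-231 cells at 1×10^4 per dish, adhered overnight, then exposed to 3.0 µM for 24 h. Fixed in 4% paraformaldehyde and permeabilized with 0.5% Triton X-100. Blocked in 5% BSA for 1 h. Anti-p-STAT3 primary overnight at 4 °C, then Alexa Fluor 546 anti-rabbit for 1 h at RT. Hoechst nuclear stain; imaged by fluorescence microscopy.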

MDA-MB-231 [5] = assay: Induction of apoptosis in human MDA-MB-231 cells incubated for 24 hrs by annexin V-FITC and PI staining based flow cytometry analysis; assay type: functional, cell-based; details: dose 1-4 µM
MDA-MB-231 [6] = assay: Induction of apoptosis in human MDA-MB-231 cells assessed as viable cells at 1 uM incubated for 24 hrs by annexin V-FITC and PI staining based flow cytometry analysis (reference value: 93.37 %); assay type: functional; details: read-out: Activity
MDA-MB-231 [7] = assay: Induction of apoptosis in human MDA-MB-231 cells assessed as early apoptotic cells at 1 uM incubated for 24 hrs by annexin V-FITC and PI staining based flow cytometry analysis (reference value: 2.69 %); assay type: functional
MDA-MB-231 [8] = assay: Induction of apoptosis in human MDA-MB-231 cells assessed as necrotic cells at 1 uM incubated for 24 hrs by annexin V-FITC and PI staining based flow cytometry analysis (reference value: 0.23 %); assay type: functional
MDA-MB-231 [9] = assay: Induction of apoptosis in human MDA-MB-231 cells assessed as necrotic cells at 2 uM incubated for 24 hrs by annexin V-FITC and PI staining based flow cytometry analysis (reference value: 0.23 %); assay type: functional
MDA-MB-231 [10] = assay: Induction of cell cycle arrest in human MDA-MB-231 cells assessed as G0/G1 phase accumulation at 1 uM incubated for 24 hrs by PI staining based flow cytometry analysis (reference value: 57.99 %); assay type: functional
MDA-MB-231 [11] = assay: Induction of cell cycle arrest in human MDA-MB-231 cells assessed as G2/M phase accumulation at 4 uM incubated for 24 hrs by PI staining based flow cytometry analysis (reference value: 15.80 %); assay type: functional
Mus musculus = assay: In vivo inhibition of STAT3 in BALB/c mouse xenografted with human MDA-MB-231 cells assessed as reduction in STAT3 Y705 phosphorylation in tumor tissue at 10 mg/kg, ip administered once daily for 21 days and measured on day 21 by immunofluorescent staining based fluorescence microscopy; assay type: functional, organism-based; details: dose 10.0 mg/kg/day, time 21.0 day
Procedure, shortened: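 Tumors from the xenograft study (10 mg/kg i.p. daily, 21 days) were sectioned and fixed. Sections were stained with anti-p-STAT3 overnight at 4 °C, then Cy3 anti-rabbit secondary for 40 min at 37 °C. Nuclei stained with DAPI; imaged by fluorescence microscopy. Mean ± SEM, n=4.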

MDA-MB-231 [12] = assay: Antitumor activity against human MDA-MB-231 cells xenografted in BALB/c mouse assessed reduction in tumor weight at 5 mg/kg, ip administered once daily for 21 days and measured on day 21 relative to control; assay type: functional; details: MDA-MB-231, ip, 504 h, time 21 day
Procedure, shortened: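 Female BALB/c nude mice, 5 weeks old (16–18 g), were given 5×10^6 MDA-MB-231 cells subcutaneously. At ~50 mm³, mice were randomized to three groups (n=6): vehicle, 5 or 10 mg/kg i.p. daily for 21 days. Tumor volume (length×width²/2) was measured every 3 days and body weight recorded. Tumors were excised and weighed at the end. TGI derived versus control; mean ± SEM.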

IC50 (HepG2): 1.24 µM | IC50 [1]: 5.18 µM | inhibition ([1]; time 1.5 hrs): Dose-dependent effect | inhibition [2]: Dose-dependent effect | inhibition [3]: inactive | inhibition [4]: Active
SMILES: COc1ccc(NC2=CC(=O)c3cc(C(C)=O)oc3C2=O)cc1
Activity (MDA-MB-231 [5]): Dose-dependent effect | viability at 1 µM (MDA-MB-231 [6]): 87.9% | Activity (MDA-MB-231 [7]): 5.21% | Activity (MDA-MB-231 [8]): 0.41% | Activity (MDA-MB-231 [9]): 0.38% | Activity (MDA-MB-231 [10]): 49.42% | Activity (MDA-MB-231 [11]): 7.52% | inhibition (Mus musculus): Active | inhibition in vivo at 5 mg/kg/day (MDA-MB-231 [12]): 26%
